Screening results as filed in PubChem BioAssay.
MC4R barr agon = human MC4R agonism via beta-arrestin; U2OS MC4R beta-arrestin complementation, luminescence; percent of melanotan II response, DMSO zero; activation, % at 8.9 µM; actives 0.98% (n = 360,000); P32245;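 active = activation above a per-plate cutoff, the mean activation of sample wells on that plate plus 3 SD, cut at about 8% in these data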
Target sequence (P32245 whole entry, looked up): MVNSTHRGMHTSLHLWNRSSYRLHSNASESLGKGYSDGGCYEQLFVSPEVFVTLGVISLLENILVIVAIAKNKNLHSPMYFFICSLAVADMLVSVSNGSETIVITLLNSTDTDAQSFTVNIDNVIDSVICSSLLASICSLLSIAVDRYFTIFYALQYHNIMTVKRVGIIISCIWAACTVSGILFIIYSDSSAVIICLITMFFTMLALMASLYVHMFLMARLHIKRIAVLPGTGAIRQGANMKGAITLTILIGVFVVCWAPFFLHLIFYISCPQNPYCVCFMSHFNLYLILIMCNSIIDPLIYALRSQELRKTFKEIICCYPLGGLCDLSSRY
HGIII-sPLA2 inh = Inhibits HGIII-sPLA2 liposome hydrolysis, primary screen. QFRET BODIPY PC-A2 liposome hydrolysis, fluorescence. inhibition, % at 12.2 µM. AID 743126. actives 0.56% (n = 370,000). Q9NZ20;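 active = inhibition above mean plus 3 SD of compounds lying within the high and low control bounds, cut at about 19% in these data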;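 also: 0% = median of test compound wells and 100% = no enzyme DMSO wells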
Granule exo inh = lytic granule exocytosis inhibition; TALL-104 LAMP-1 surface exposure, flow cytometry; cells stimulated with thapsigargin and PMA; inhibition, % at 10 µM; actives 0.66% (n = 360,000);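 active = inhibition above about 55%, limit read from the data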
A1 inh = inhibitors of the anti-apoptotic protein A1, read as caspase activation; actives 0.066% (n = 330,000); MEF A1-2A-BIM cells, Caspase-Glo 3/7 luminescence, 3 h; percent of clofoctol response, vehicle zero; caspase activation, % (test concentration not listed);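 active = over half of replicate activation scores above 10%, or exactly half above 10 with the replicate mean above 10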
NTR1 ag = NTR1 (human) agonism; P30989; NTR1-U2OS beta-arrestin-GFP spot imaging, agonist mode; activation, % at 20 µM; actives 0.17% (n = 330,000);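 active = activation at or above 40% of the spot to cytoplasm intensity ratio, with at least 20 cells analyzed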;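 also: 0% = DMSO without peptide and 100% = 100 nM NTR1 peptide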
MC4R antag cAMP = blocks human MC4R cAMP signaling. MC4R-expressing cells, MTII-stimulated cAMP, LANCE TR-FRET. actives 0.48% (n = 360,000). P32245. inhibition, % at 6.5 µM. AID 540295;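 active = inhibition above its plate's cutoff, the mean of tested wells on that plate plus 3 SD, cut at about 29% in these data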;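 also: 0% = Melanotan II alone and 100% = Melanotan II plus saturating MCL0020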
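material = U2OS cells stably expressing human melanocortin 4 receptor (MC4R) | also added = Melanotan II challenge | dosing = single nominal compound dose of 6.5 µM | detection = TR-FRET with Eu-cAMP and labeled anti-cAMP, 671 nm | replication = singlicate | timing = compound 30 min, challenge 1 h, detection 1 h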
Granule exo CP1 = blocks lytic granule exocytosis | shares compounds with Granule exo inh | inhibition, % at 10 µM | TALL-104 cells, LAMP-1 externalization, flow cytometry; stimulated with PMA plus thapsigargin | AID 651954 | actives 11% (n = 1,500); in the data active = inhibition above about 60%;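 also: 0% = stimulated vehicle wells and 100% = unstimulated wells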
* = called active by the depositor. Most compounds without a hit are left out; they make up all but 2.5% or so of the library.

O=C(CSc1nc2c(sc3ccccc32)c(=O)n1CCCN1CCCC1)NCc1ccccc1 was read as MC4R barr agon -0.4, HGIII-sPLA2 inh -3.5, Granule exo inh 66.6*, A1 inh 0.0, NTR1 ag 3.3, MC4R antag cAMP 12.0 and Granule exo CP1 7.5.
Screening CN1CCN(Cc2nc3ccccc3c(=O)n2Cc2nc(-c3ccc([N+](=O)[O-])cc3)cs2)CC1 returned MC4R barr agon 0.9, HGIII-sPLA2 inh 1.8, Granule exo inh 74.7*, A1 inh -0.4, NTR1 ag 4.4, MC4R antag cAMP 14.9 and Granule exo CP1 97.1*.
Screening COC(=O)[C@H](C)NC(=O)Nc1cccc(Br)c1 returned MC4R barr agon -2.2, HGIII-sPLA2 inh -3.2, Granule exo inh 3.1, A1 inh 0.9, NTR1 ag 0.0 and MC4R antag cAMP 3.8.
`Cc1ccc(-c2csc(NC(=O)Cc3ccc(F)cc3)n2)o1` gave MC4R barr agon -1.7, HGIII-sPLA2 inh -8.0, Granule exo inh 75.4*, A1 inh -0.6, NTR1 ag 3.4, MC4R antag cAMP 14.8 and Granule exo CP1 -13.1.
For O=C(COC(=O)c1ccc2c(c1)OCO2)Nc1ccccc1Cl the results were MC4R barr agon 1.1, HGIII-sPLA2 inh -3.6, Granule exo inh 10.8, A1 inh -0.7, NTR1 ag -0.6 and MC4R antag cAMP 6.0.
`COc1ccccc1NC(=O)C1(c2ccccc2)CCCC1` gave MC4R barr agon 4.1, HGIII-sPLA2 inh -2.1, Granule exo inh 84.7*, A1 inh 1.6, NTR1 ag 0.4, MC4R antag cAMP -6.7 and Granule exo CP1 -2.8.
O=C(NCC(c1ccccc1)c1ccccc1)[C@H](Cc1c[nH]c2ccccc12)NC1(C(=O)NC2CCCCC2)CCCCCC1 was read as HGIII-sPLA2 inh -4.5.
CC(COc1ccc(Br)cc1)CN1CCC(C(O)(c2ccccc2)c2ccccc2)CC1 (stereo unspecified) was read as HGIII-sPLA2 inh -17.6.
`C/C(CCC12CC3CC(CC(C3)C1)C2)=N\NC(N)=S` gave MC4R barr agon -2.7, HGIII-sPLA2 inh 7.3, Granule exo inh -3.8, A1 inh -0.7, NTR1 ag 4.2 and MC4R antag cAMP 10.4.
For CCc1ccc(NC(=O)CSc2nc3ccccc3c(=O)n2CCCC(=O)NCCCN2CCOCC2)cc1 the results were MC4R barr agon 2.5, HGIII-sPLA2 inh -8.7, Granule exo inh 62.9*, A1 inh 0.3, NTR1 ag -0.7, MC4R antag cAMP 4.8 and Granule exo CP1 14.5.
Screening COc1ccccc1N(C)S(=O)(=O)c1ccc(C(=O)NCCc2ccc(F)cc2)cc1 returned MC4R barr agon 2.0, HGIII-sPLA2 inh -15.5, Granule exo inh 1.8, A1 inh 0.7, NTR1 ag 1.7 and MC4R antag cAMP 11.4.
CC1(Oc2cnc(Cl)c3ccccc23)CCN(Cc2ccc(-c3ccccn3)cc2)C1 (stereo unspecified) was read as MC4R barr agon -0.1, HGIII-sPLA2 inh -12.5, Granule exo inh 19.3 and MC4R antag cAMP 0.9.
`COC(=O)[C@@]12CCCCC3=C1N(CCC3)C(=O)[C@H]2CC(=O)NCc1ccccc1` gave HGIII-sPLA2 inh -0.5.
Screening C[C@H](O)[C@@H]1CN2CCc3c([nH]c4cccc(-c5ccccc5)c34)[C@@H]2C[C@@H]1N(C)C(=O)C1CCCCC1 returned HGIII-sPLA2 inh 6.1.
`COc1ccc(OC)c(-c2csc(NC(=O)c3ccc(F)cc3)n2)c1` gave MC4R barr agon -0.9, HGIII-sPLA2 inh 4.7, Granule exo inh 80.0*, A1 inh -1.7, NTR1 ag 2.6, MC4R antag cAMP -17.4 and Granule exo CP1 -3.7.
Screening O=C(NCc1ccc(C(=O)NCC2CCCO2)cc1)c1cccc(Br)c1 (stereo unspecified) returned HGIII-sPLA2 inh 8.1.
`Cc1c(C)n(-c2ccccc2)c2ncnc(NCCN(C)C)c12` gave MC4R barr agon -0.8, HGIII-sPLA2 inh 17.3, Granule exo inh 65.3*, A1 inh inconclusive, NTR1 ag -0.5, MC4R antag cAMP 2.2 and Granule exo CP1 -10.2.
COc1ccc(/C=C/C(=O)O)cc1S(=O)(=O)NCC1CCCO1 (stereo unspecified) was read as MC4R barr agon 0.2, HGIII-sPLA2 inh 2.9, Granule exo inh -1.3, A1 inh -0.1, NTR1 ag 0.5 and MC4R antag cAMP -5.5.
Screening O=C(CN1CCN(C(C(=O)Nc2cc(C(F)(F)F)ccc2Cl)c2ccccc2)CC1)NC1CC1 (stereo unspecified) returned MC4R barr agon -0.7, HGIII-sPLA2 inh 16.0, Granule exo inh 79.8*, MC4R antag cAMP 7.5 and Granule exo CP1 -4.0.
CCOc1ccc(/C=N/OCC(=O)NC(c2ccccc2)c2ccccc2)cc1 was read as MC4R barr agon 0.6, HGIII-sPLA2 inh -8.1, Granule exo inh -1.6, A1 inh 0.9, NTR1 ag 4.1 and MC4R antag cAMP 4.5.
For CCOC(=O)c1c(-c2ccc(C)o2)csc1NC(=O)CN1CCCCC1 the results were MC4R barr agon -3.7, HGIII-sPLA2 inh -14.2, Granule exo inh 10.4, A1 inh 0.4, NTR1 ag 17.1 and MC4R antag cAMP 18.1.
COC(C/C=C/[C@H](O)[C@@H](C)OCc1ccccc1)OC was read as MC4R barr agon -1.6, HGIII-sPLA2 inh 4.5, Granule exo inh 96.4*, A1 inh -1.5, NTR1 ag -1.4, MC4R antag cAMP 8.3 and Granule exo CP1 -4.9.
Cc1ccsc1CN(C)CC(=O)Nc1ccc([N+](=O)[O-])cc1Cl was read as MC4R barr agon 1.9, HGIII-sPLA2 inh 2.5, Granule exo inh 98.6*, A1 inh 0.5, NTR1 ag 3.8, MC4R antag cAMP -3.4 and Granule exo CP1 18.6.
